According to ChEMBL document CHEMBL3124793, “Discovery of spirofused piperazine and diazepane amides as selective histamine-3 antagonists with in vivo efficacy in a mouse model of cognition” (J Med Chem, 2014):
Calls of active or inactive are those of the source.

Columns and labels:
Histamine H3 receptor [1] = target: T1, Histamine H3 receptor (Homo sapiens, UniProt Q9Y5N1); experiment: Antagonist activity at human histamine H3 receptor long form expressed in CHOK1 cells assessed as inhibition of R-alpha-methylhistamine-induced [35S]GTPgammaS binding after 3 hrs by scintillation proximity assay; type: functional, cell-based, CHO-K1
How it was run: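 Membranes from CHO-K1 cells stably expressing human H3R long form (445 aa) incubated 3 h with test compound, 25 nM R-α-methylhistamine, 10 μM GDP, 0.2 nM [35S]GTPγS and WGA PVT SPA beads; bead-bound [35S]GTPγS counted by scintillation. Average of n > 2, standard error <20%.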

[2] = Intrinsic clearance in rat liver microsomes; type: ADME; details: read-out: CLH
[3] = Apparent permeability from apical to basolateral side in MDCK cells; type: ADME, cell-based, Canis lupus familiaris; details: dog
How it was run: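 MDCK monolayers; A-to-B Papp in 1 × 10⁻⁶ cm/s; efflux taken as ratio of A-to-B Papp over B-to-A Papp.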

Rattus norvegicus [4] = experiment: […] clearance in rat at 2.4 umol/kg, iv; type: ADME, organism-based; details: in vivo
How it was run: (§1)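 IV dosing in male fasted rats, doses in μmol/kg; mean Vss, half-life and clearance derived; number of rats per compound reported.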

[5] = Equilibrium solubility of the compound at pH 7.4; type: physicochemical; details: buffer
[6] = target: T2, 5-hydroxytryptamine receptor 1A (Homo sapiens) (UniProt P08908); experiment: Activity at 5-HT1A receptor (unknown origin) at 10 uM relative to control
T2 sequence (whole entry): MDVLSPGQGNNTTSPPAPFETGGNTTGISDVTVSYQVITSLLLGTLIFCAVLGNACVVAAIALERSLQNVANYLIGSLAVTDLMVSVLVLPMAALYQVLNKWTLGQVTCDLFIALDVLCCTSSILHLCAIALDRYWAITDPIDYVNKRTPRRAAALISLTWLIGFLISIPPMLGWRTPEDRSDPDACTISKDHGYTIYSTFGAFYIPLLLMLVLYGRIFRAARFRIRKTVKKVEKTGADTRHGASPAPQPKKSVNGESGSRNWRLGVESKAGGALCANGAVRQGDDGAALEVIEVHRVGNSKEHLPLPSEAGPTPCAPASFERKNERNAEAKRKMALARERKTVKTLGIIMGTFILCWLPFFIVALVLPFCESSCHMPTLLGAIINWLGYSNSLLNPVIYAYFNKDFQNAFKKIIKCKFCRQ
How it was run: (§2)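 Single-concentration binding at 10 μM against a panel of off-targets, run by an outside testing laboratory; activity judged against each assay's defined criteria.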

[7] = target: T3, Muscarinic acetylcholine receptor M2 (Homo sapiens) (UniProt P08172); experiment: Activity at muscarinic M2 receptor (unknown origin) at 10 uM relative to control; how it was run: as §2
T3 sequence (whole entry): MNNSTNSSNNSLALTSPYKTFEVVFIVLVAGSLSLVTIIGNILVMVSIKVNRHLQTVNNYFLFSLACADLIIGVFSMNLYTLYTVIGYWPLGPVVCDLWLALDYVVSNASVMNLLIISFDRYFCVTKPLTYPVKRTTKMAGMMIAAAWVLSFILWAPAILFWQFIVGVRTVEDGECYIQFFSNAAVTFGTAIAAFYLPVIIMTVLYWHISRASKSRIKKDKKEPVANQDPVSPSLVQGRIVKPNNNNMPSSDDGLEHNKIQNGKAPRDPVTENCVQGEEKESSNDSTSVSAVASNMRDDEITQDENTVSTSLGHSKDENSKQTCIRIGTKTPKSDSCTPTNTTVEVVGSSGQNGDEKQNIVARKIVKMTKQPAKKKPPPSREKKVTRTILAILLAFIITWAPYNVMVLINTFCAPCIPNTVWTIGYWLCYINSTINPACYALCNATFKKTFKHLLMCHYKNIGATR

[8] = target: Sodium-dependent noradrenaline transporter (Homo sapiens) (UniProt P23975); experiment: Activity at NET (unknown origin) at 10 uM relative to control; how it was run: as §2
Homo sapiens [9] = species on record: Homo sapiens; experiment: Activity at GABA receptor (unknown origin) at 10 uM relative to control; how it was run: as §2
Homo sapiens [10] = species on record: Homo sapiens; experiment: Activity at nicotinic acetylcholine receptor (unknown origin) at 10 uM relative to control; how it was run: as §2
[11] = Volume of distribution at steady state in rat at 2.4 umol/kg, iv; type: ADME, organism-based; details: in vivo, read-out: Vdss; how it was run: as §1
[12] = target: D(2) dopamine receptor (Homo sapiens) (UniProt P14416); experiment: Activity at dopamine D2 receptor (unknown origin) at 10 uM relative to control; how it was run: as §2
[13] = target: Phosphodiesterase 4 (Homo sapiens) (UniProt P27815+Q08499+Q07343+Q08493); experiment: Activity at PDE4 (unknown origin) at 10 uM relative to control; type: protein assay; how it was run: as §2
[14] = target: Histamine H1 receptor (Homo sapiens) (UniProt P35367); experiment: Activity at histamine H1 receptor (unknown origin) at 10 uM relative to control; how it was run: as §2
[15] = target: Histamine H4 receptor (Homo sapiens) (UniProt Q9H3N8); experiment: Activity at histamine H4 receptor (unknown origin) at 10 uM relative to control; how it was run: as §2
[16] = target: Adenosine receptor A2a (Homo sapiens) (UniProt P29274); experiment: Activity at adenosine A2a receptor (unknown origin) at 10 uM relative to control; how it was run: as §2
[17] = Intrinsic clearance in human liver microsomes; type: ADME; details: read-out: CLH
How it was run: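 Human liver microsomal clearance, expressed as μL/min/mg.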

[18] = Percentage unbound in human plasma; type: ADME, cell-free
How it was run: (§3)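 Plasma protein binding in human or rat plasma, expressed as percent free.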

[19] = Half life in rat at 2.4 umol/kg, iv; type: ADME, organism-based; details: in vivo; how it was run: as §1
Mus musculus = experiment: Cognitive enhancing effect in CF-1 mouse at 1 to 10 mg/kg, sc administered 60 mins prior to acquisition phase by novel object exploration test; type: functional, organism-based
How it was run: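 Male CF-1 mice given 1, 3 or 10 mg/kg s.c. 60 min before acquisition with two identical objects; one object then swapped for a novel one; mice re-tested 15 min later. Novel/familiar interaction ratio (50% = no preference) from manual scoring; mean ± SD; ANOVA with Newman–Keuls post hoc.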

[20] = Oral bioavailability in Sprague-Dawley rat 3 umol/kg; type: ADME, organism-based; details: in vivo
[21] = Volume of distribution at steady state in rat at 3 umol/kg, iv; type: ADME, organism-based; details: in vivo, read-out: Vdss
How it was run: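 Male fasted rats given a single IV dose. Volume of distribution taken as the mean from plasma sampling after the IV dose. Animals per compound: 1 to 7.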

[22] = Half life in rat at 3 umol/kg, iv; type: ADME, organism-based; details: in vivo; how it was run: as §1
[23] = Apparent half life in Sprague-Dawley rat; type: ADME, organism-based; details: in vivo, read-out: t1/2(app) (converted)
Rattus norvegicus [24] = experiment: […] clearance in rat at 3 umol/kg, iv; type: ADME, organism-based; details: in vivo; how it was run: as §1
Salmonella typhimurium = experiment: Genotoxicity in Salmonella typhimurium by Ames test; type: toxicity, organism-based; details: salmonella enterica subsp. enterica serovar typhimurium
Histamine H3 receptor [25] = target: T1, Histamine H3 receptor; experiment: Displacement of [3H]-N-alpha-methylhistamine from human histamine H3 receptor expressed in CHOK1 cells after 1.5 hrs by scintillation proximity assay; type: cell-based, CHO-K1
How it was run: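 Human H3R-CHO-K1 membranes incubated 1.5 h with test compound and [3H]-N-α-methylhistamine in SPA format; nonspecific binding defined with 10 μM imetit; bead-bound radioligand counted. Average of n > 2, standard error <50%.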

[26] = Cmax in Sprague-Dawley rat 3 umol/kg, po; type: ADME, organism-based; set-up: dose 3 umol/kg, route oral; details: in vivo
[27] = Tmax in Sprague-Dawley rat 3 umol/kg, po; type: ADME, organism-based; details: in vivo
[28] = Plasma clearance in Sprague-Dawley rat; type: ADME, organism-based; details: read-out: AUC
Rattus norvegicus [29] = species on record: Rattus norvegicus; experiment: Inhibition of rat sigma-2 receptor at 10 uM relative to control
How it was run: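 Radioligand binding screen within a 144-receptor secondary pharmacology panel, run at a single 10 μM test concentration. The response is expressed as percent activity. Activity was judged against each assay's own defined criteria.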

[30] = Plasma concentration in Sprague-Dawley rat at 3 umol/kg, iv after 1 hr; type: ADME, organism-based
How it was run: (§4)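 3 μmol/kg IV; plasma, brain and CSF sampled at 1 h, n = 4; brain not corrected for ~2–3% vascular contamination; nonspecific binding during CSF sampling not evaluated; mean with standard deviation.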

[31] = Drug uptake in Sprague-Dawley rat CSF at 3 umol/kg, iv after 1 hr; type: ADME, organism-based, Cerebrospinal fluid; details: read-out: Drug uptake; how it was run: as §4
[32] = Induction of phospholipidosis in mouse I-13.35 cells by EthD-2 staining-based assay; type: cell-based
[33] = Octanol-water partition coefficient, log D of the compound by shake flask HPLC analysis; type: physicochemical
How it was run: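 logD between octanol and water by shake-flask with HPLC analysis.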

[34] = target: Histamine H2 receptor (Homo sapiens) (UniProt P25021); experiment: Activity at histamine H2 receptor (unknown origin) at 10 uM relative to control; how it was run: as §2
Brain = experiment: Drug uptake in Sprague-Dawley rat brain at 3 umol/kg, iv after 1 hr; type: ADME, organism-based; details: in vivo; how it was run: as §4
[35] = Drug recovery in Sprague-Dawley rat urine at 3 umol/kg, iv after 24 hrs; type: ADME, organism-based; details: read-out: Drug recovery
[36] = Percentage unbound in rat plasma; type: ADME, cell-free; how it was run: as §3

T1 sequence (Q9Y5N1 whole entry): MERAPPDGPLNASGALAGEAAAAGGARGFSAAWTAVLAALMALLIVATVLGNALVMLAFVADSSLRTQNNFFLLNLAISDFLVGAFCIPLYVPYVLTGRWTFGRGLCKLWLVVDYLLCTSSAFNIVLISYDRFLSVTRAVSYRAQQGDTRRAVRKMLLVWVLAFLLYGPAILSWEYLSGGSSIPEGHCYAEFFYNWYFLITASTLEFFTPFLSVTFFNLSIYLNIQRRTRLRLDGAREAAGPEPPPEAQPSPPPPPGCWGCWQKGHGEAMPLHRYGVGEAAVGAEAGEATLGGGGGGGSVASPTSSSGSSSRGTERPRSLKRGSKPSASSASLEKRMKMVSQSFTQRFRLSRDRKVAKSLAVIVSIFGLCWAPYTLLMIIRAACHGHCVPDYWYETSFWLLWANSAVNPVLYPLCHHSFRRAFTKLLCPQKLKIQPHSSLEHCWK
Chain of Sodium-dependent noradrenaline transporter (Homo sapiens) (P23975 whole entry): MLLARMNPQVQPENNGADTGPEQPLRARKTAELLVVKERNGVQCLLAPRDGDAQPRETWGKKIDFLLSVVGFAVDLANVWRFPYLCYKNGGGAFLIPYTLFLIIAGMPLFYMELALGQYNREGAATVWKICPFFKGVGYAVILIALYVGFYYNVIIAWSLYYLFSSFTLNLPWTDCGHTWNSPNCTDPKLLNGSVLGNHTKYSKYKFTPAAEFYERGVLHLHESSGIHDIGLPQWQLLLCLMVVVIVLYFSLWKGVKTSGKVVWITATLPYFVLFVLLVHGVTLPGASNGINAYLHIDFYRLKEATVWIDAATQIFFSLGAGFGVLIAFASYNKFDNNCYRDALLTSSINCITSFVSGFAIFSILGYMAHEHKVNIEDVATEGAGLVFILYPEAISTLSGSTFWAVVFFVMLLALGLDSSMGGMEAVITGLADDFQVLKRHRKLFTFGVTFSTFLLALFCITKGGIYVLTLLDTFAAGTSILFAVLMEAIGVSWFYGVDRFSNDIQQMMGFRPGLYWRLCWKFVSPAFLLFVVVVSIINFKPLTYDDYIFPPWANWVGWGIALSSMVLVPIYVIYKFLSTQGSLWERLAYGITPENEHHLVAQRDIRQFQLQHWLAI
Chain of Histamine H4 receptor (Homo sapiens) (Q9H3N8 whole entry): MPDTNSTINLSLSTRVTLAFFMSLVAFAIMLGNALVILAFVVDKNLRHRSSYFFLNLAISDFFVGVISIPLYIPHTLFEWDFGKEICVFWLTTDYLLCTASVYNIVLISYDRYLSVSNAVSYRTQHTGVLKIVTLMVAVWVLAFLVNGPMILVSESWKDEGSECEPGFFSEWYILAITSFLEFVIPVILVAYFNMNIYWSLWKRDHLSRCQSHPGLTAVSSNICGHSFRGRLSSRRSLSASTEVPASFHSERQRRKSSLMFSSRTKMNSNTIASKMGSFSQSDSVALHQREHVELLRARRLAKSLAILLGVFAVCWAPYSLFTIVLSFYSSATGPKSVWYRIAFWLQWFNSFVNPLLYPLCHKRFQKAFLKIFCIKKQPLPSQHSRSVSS
Chain of D(2) dopamine receptor (Homo sapiens) (P14416 whole entry): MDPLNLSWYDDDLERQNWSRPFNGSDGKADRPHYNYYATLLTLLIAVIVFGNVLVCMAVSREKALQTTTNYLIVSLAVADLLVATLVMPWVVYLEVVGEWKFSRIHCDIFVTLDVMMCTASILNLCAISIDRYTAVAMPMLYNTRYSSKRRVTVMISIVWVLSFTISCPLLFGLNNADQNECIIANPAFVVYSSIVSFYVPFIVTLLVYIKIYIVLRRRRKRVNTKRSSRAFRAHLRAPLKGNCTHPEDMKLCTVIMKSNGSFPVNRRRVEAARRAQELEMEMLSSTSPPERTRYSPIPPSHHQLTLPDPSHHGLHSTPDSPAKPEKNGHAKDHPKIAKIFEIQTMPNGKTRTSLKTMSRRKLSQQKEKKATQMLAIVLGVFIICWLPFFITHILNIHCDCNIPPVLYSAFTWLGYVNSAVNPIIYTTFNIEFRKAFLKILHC
Chain of Adenosine receptor A2a (Homo sapiens) (P29274 whole entry): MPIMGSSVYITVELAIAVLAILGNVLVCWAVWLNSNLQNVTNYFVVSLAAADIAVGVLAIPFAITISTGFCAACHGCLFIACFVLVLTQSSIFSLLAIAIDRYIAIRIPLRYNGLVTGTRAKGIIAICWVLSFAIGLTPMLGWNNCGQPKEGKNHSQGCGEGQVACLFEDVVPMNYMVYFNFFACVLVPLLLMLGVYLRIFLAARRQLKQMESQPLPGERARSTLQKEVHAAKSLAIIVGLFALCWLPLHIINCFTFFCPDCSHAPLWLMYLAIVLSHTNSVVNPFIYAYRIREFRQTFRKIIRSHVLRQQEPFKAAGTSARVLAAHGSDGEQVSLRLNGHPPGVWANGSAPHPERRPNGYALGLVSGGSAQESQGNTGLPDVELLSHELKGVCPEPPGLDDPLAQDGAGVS
Chain of Histamine H1 receptor (Homo sapiens) (P35367 whole entry): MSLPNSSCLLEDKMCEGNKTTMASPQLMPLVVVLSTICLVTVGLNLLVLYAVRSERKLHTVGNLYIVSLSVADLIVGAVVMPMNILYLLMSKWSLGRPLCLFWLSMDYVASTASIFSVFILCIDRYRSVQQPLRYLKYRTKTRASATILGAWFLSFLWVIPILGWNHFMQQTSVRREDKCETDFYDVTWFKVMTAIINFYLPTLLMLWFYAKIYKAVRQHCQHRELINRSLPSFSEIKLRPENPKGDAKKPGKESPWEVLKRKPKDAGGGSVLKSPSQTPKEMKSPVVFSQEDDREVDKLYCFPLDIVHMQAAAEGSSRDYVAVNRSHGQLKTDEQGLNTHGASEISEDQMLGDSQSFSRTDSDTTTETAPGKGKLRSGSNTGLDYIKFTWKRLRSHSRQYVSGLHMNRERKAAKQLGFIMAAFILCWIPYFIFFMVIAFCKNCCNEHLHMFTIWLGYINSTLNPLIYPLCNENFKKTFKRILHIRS
Chain of Histamine H2 receptor (Homo sapiens) (P25021 whole entry): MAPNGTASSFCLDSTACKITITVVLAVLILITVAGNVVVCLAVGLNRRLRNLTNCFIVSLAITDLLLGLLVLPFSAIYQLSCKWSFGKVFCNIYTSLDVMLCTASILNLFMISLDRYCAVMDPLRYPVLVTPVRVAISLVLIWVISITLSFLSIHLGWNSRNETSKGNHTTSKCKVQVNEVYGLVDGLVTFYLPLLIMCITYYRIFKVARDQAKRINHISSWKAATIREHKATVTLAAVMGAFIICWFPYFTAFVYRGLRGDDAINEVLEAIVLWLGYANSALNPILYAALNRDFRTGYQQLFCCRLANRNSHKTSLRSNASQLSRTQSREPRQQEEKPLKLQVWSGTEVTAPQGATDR

`O=C(C1CC2(CCN(C3CCOCC3)CC2)C1)N1CCN(C2CCC2)CC1` showed an IC50 (Histamine H3 receptor [1]) of 1.9 nM, a microsomal CLint [2] of under 4 µL/min/mg and a Papp A→B [3] of 5.1 ×10⁻⁶ cm/s. It also gave a CL (Rattus norvegicus [4]) of 81.2 mL/min/kg, a solubility thermodynamic [5] of over 500 µM and an Activity [6] of over 10%. It also gave an Activity [7] of over 10%, an Activity [8] of over 10% and an Activity (Homo sapiens [9]) of over 10%. It also gave an Activity (Homo sapiens [10]) of over 10%, a Vd [11] of 74 L/kg and an Activity [12] of over 10%. For the same compound, the Activity [13] was over 10%, the Activity [14] was over 10% and the Activity [15] was over 10%. For the same compound, the Activity [16] was over 10%, the microsomal CLint [17] was under 4 µL/min/mg and the fraction unbound [18] was 0.51. It also gave a half-life [19] of 852 min.

With `CC(C)N1CCN(C(=O)[C@H]2CC23CCN(C2CCOCC2)CC3)CC1` the Activity (Mus musculus) was “Active”, the IC50 (Histamine H3 receptor [1]) was 8.3 nM and the microsomal CLint [2] was 7 µL/min/mg. For the same compound, the bioavailability [20] was 99%, the Vd [21] was 34.6 L/kg and the Papp A→B [3] was 13 ×10⁻⁶ cm/s. It also gave a half-life [22] of 1520 min, a solubility thermodynamic [5] of over 500 µM and a half-life [23] of 900 min. The Activity [6] was over 10%, the CL (Rattus norvegicus [24]) was 16.4 mL/min/kg and the Activity [7] was over 10%. The Activity [8] was over 10%, the Activity (Homo sapiens [9]) was over 10% and the Activity (Salmonella typhimurium) was “Non-toxic”. For the same compound, the Activity (Homo sapiens [10]) was over 10%, the Ki (Histamine H3 receptor [25]) was 0.8 nM and the Cmax [26] was 71 nM. It also gave an Activity [12] of over 10%, a Tmax [27] of 6 h and an Activity [13] of over 10%. It also gave a clearance [28] of 53 mL/min/kg, an inhibition (Rattus norvegicus [29]) of 62% and an Activity [14] of over 10%. It also gave a concentration at 1 h [30] of 180 nM, a concentration at 1 h [31] of 34 nM and an EC50 [32] of over 300 µM. For the same compound, the logD [33] was -0.26, the Activity [34] was over 10% and the Activity [15] was over 10%. For the same compound, the Activity [16] was over 10%, the microsomal CLint [17] was under 4 µL/min/mg and the Drug uptake (Brain) was 540 nmol/kg. It also gave a dose excreted at 24 h [35] of 14% and a fraction unbound [36] of 0.87.
